This is an account of results in ChEMBL document CHEMBL2062385, “Bone-targeting glycol and NSAIDS ester prodrugs of rhein: synthesis, hydroxyapatite affinity, stability, anti-inflammatory, ulcerogenicity index and pharmacokinetics studies” (Eur J Med Chem, 2012).

A word on the inhibition in vivo: it is the share of the control response that was lost under treatment. As usually defined, the half-life is the time in which the quantity being followed falls by half. As a reminder, the MRT last is the average time that molecules of a dose stay in the body. As usually defined, the AUC is the area under the concentration-time curve, a measure of exposure. A word on the AUC(0-t): it is exposure summed from dosing to a finite time, without extrapolation to infinity. Lower therefore signals less exposure. In general, MRT refers to a mean duration of stay, worked out from the concentration-time curve. As a reminder, the MRT inf is the average time that molecules of a dose stay in the body. One may read the Cmax as the peak of the concentration-time curve. Broadly, the AUC(0-inf) is the area under the concentration-time curve extrapolated to infinity. A lower AUC(0-inf) goes with low exposure. A word on the Tmax: it is the time from dosing to the highest level.

For one data set, the system named is Hydroxyapatite. Put plainly: Binding affinity to bone mineral hydroxyapatite after 30 mins by RP-HPLC analysis. The essentials:
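Each compound (10 mL, 0.1 mmol/L in water) stirred vigorously with 20, 40 or 80 mg hydroxyapatite for 30 min. Then analysed by HPLC on C18 with methanol/0.1% H3PO4 90:10 (pH 2.3), 25 °C, 1.0 mL/min, 254 nm detection. n = 3.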

For data set [1], the system named is Mus musculus. Nature of the data set: Ulcerogenic activity in Kunming mouse assessed as ulcer index at 1 mmol/kg, po measured after 4 hrs. The class given is toxicity, organism-based. The settings on record: in vivo. Put shortly: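 Kunming mice of either sex (18-22 g), ten per group, fasted from food and water for 24 h. Then given 1.0 mmol/kg orally as a suspension in 1% methylcellulose. Killed at 4 h; stomachs fixed 30 min in 10% formaldehyde, opened along the greater curvature and ulcers measured under a magnifier. Ulcer index = summed lesion length (mm) per stomach averaged over 10 animals.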

Data set [2] can be described thus: Prodrug conversion at pH 1.2 assessed as hydrolysis up to 24 hrs by HPLC analysis. The settings on record: buffer, pH 1.2, 24 h. Type of data set: physicochemical. The essentials: (§1)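 Prodrugs held at 37 °C for up to 24 h in phosphate-buffered saline adjusted to pH 1.2 or pH 7.4. Samples taken at set intervals. Released parent drugs quantified by C18 HPLC with methanol/0.1% H3PO4 90:10 (pH 2.3), 25 °C, 1.0 mL/min, 254 nm. Run in triplicate.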

Data set [3] in a line: Prodrug conversion at pH 7.4 assessed as hydrolysis up to 24 hrs by HPLC analysis. The class given is physicochemical. Particulars: buffer, pH 7.4, 24 h. The essentials: as §1
The subject of data set [4] is Mus musculus. Nature of the data set: Antiinflammatory activity in Kunming mouse assessed as inhibition of xylene-induced auricle tumefaction at 0.2 mmol/kg, po qd administered prior to challenge for 5 days measured 30 mins post challenge. Type of data set: functional. The essentials:
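Male Kunming mice (18-22 g), ten per group, dosed once daily for 5 days at 0.2 mmol/kg; controls got 0.9% NaCl. A 7 mm filter soaked in xylene was held on the right ear for 30 s, 1 h after the last dose. Mice were killed 30 min later and 7 mm ear punches taken. Inhibition = (1 − a/b)×100%, from tumefaction degree of control and test groups.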

A short description of data set [5]: Half life in Sprague-Dawley rat at 5.26 mg/kg, po. Particulars: in vivo. Also noted: dose 5.26 mg/kg, route oral. The class given is ADME, organism-based. Put shortly:
(§2)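 SD rats of either sex (200 ± 20 g), six per group, dosed by gastric intubation after recovery from anesthesia. Arterial blood (~0.5 mL) drawn predose and at 0.17, 0.33, 0.5, 0.75, 1, 1.5, 2, 2.5, 3, 4, 5, 7 and 9 h. Plasma separated at once by centrifugation. Rhein in plasma measured by HPLC with diode-array detection.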

The nature of data set [6]: MRT (0 to 9 hrs) in Sprague-Dawley rat at 5.26 mg/kg, po. Also noted: dose 5.26 mg/kg, route oral. The settings on record: in vivo. Type of data set: ADME, organism-based. Put shortly: as §2
Data set [7] relates to Rattus norvegicus. Put plainly: AUC (0 to infinity) in Sprague-Dawley rat assessed as rhein at 10 mg/kg, po. Type of data set: ADME, organism-based, Plasma. Further details: time infinity, dose 10 mg/kg, route oral. The settings on record: in vivo. The essentials:
as §2

A short description of data set [8]: AUC (0 to 9 hrs) in Sprague-Dawley rat at 5.26 mg/kg, po. The class given is ADME, organism-based. Further details: time < 9 hr, dose 5.26 mg/kg, route oral. The settings on record: plasma. Put shortly:
as §2

Data set [9] concerns Rattus norvegicus. Put plainly: Half life in Sprague-Dawley rat assessed as rhein at 10 mg/kg, po. The class given is ADME, organism-based. Further details: dose 10 mg/kg, route oral. The settings on record: in vivo. Put shortly:
as §2

Data set [10] has as its system Rattus norvegicus. Nature of the data set: MRT (0 to 9 hrs) in Sprague-Dawley rat assessed as rhein at 10 mg/kg, po. The class given is ADME, organism-based. Further details: dose 10 mg/kg, route oral. Particulars: in vivo. The essentials:
as §2

For data set [11], the system named is Rattus norvegicus. Nature of the data set: AUC (0 to 9 hrs) in Sprague-Dawley rat assessed as rhein at 10 mg/kg, po. The settings on record: in vivo. The class given is ADME, organism-based, Plasma. Further details: time < 9 hr, dose 10 mg/kg, route oral. The essentials: as §2
Data set [12] in a line: MRT (0 to infinity) in Sprague-Dawley rat at 5.26 mg/kg, po. Type of data set: ADME, organism-based. Further details: dose 5.26 mg/kg, route oral. Particulars: in vivo. The essentials: as §2
A short description of data set [13]: Cmax in Sprague-Dawley rat at 5.26 mg/kg, po. The class given is ADME, organism-based. Also noted: dose 5.26 mg/kg, route oral. The settings on record: in vivo. Put shortly:
as §2

Data set [14] has as its system Rattus norvegicus. Nature of the data set: MRT (0 to infinity) in Sprague-Dawley rat assessed as rhein at 10 mg/kg, po. The class given is ADME, organism-based. Further details: dose 10 mg/kg, route oral. Particulars: in vivo. The essentials: as §2
Data set [15] can be described thus: AUC (0 to infinity) in Sprague-Dawley rat at 5.26 mg/kg, po. Particulars: plasma. Type of data set: ADME, organism-based. Also noted: time infinity, dose 5.26 mg/kg, route oral. The essentials:
as §2

A short description of data set [16]: Tmax in Sprague-Dawley rat at 5.26 mg/kg, po. The class given is ADME, organism-based. Further details: dose 5.26 mg/kg, route oral. Particulars: in vivo. Put shortly: as §2
Data set [17] deals with Rattus norvegicus. Nature of the data set: Tmax in Sprague-Dawley rat assessed as rhein at 10 mg/kg, po. Type of data set: ADME, organism-based. Further details: dose 10 mg/kg, route oral. Particulars: in vivo. Put shortly:
as §2

Data set [18] relates to Rattus norvegicus. Put plainly: Cmax in Sprague-Dawley rat assessed as rhein at 10 mg/kg, po. Type of data set: ADME, organism-based. Also noted: dose 10 mg/kg, route oral. The settings on record: in vivo. The essentials: as §2

Active and inactive are the calls of the source. The calls are words filed in the database; no cut-off is given here.

Consider `CC(C)Cc1ccc(C(C)C(=O)OCCOCCOC(=O)c2cc(O)c3c(c2)C(=O)c2cccc(O)c2C3=O)cc1` (stereo not given), for which the result in the data set with Hydroxyapatite was Active. For the same compound, in the data set on Mus musculus [1], the UI was determined as 5.8. The Drug metabolism entry in [2] and in data set [3] was “Active” throughout. For the same compound, in the data set on Mus musculus [4], the inhibition in vivo at 200 µmol/kg stood at 32.7%.
`CC(=O)Oc1cccc2c1C(=O)c1c(OC(C)=O)cc(C(=O)OCCOCCO)cc1C2=O`: in the data set on Hydroxyapatite, the result was Active. The Drug metabolism entry in data set [2] and in data set [3] was “Active” each time. Further, the inhibition in vivo at 200 µmol/kg in the data set with Mus musculus [4] was found to be 15%.
As to `O=C(O)c1cc(O)c2c(c1)C(=O)c1cccc(O)c1C2=O` [RHEIN], the result in the data set with Hydroxyapatite was Active. This compound gave a half-life in data set [5] of 1.24 h. In data set [6], this compound came in with an MRT last of 2.92 h. In addition, the AUC was determined as 1394 ng·h/mL with Rattus norvegicus [7] and 1178 ng·h/mL in the data set on Rattus norvegicus [11]. In [2], the Drug metabolism result is given as “Active”. The same compound displayed an AUC(0-t) at 9 h in data set [8] of 1170 ng·h/mL. Further, the t1/2 in the data set with Rattus norvegicus [9] was found to be 2.771 h. The figures for the MRT in the data set with Rattus norvegicus [10] and in the data set on Rattus norvegicus [14] were 4.291 h and 5.699 h, respectively. The compound further yielded an MRT inf in data set [12] of 3.78 h. Besides, the Cmax was 432 ng/mL in data set [13] and 291 ng/mL in the data set with Rattus norvegicus [18]. The same compound yielded an AUC(0-inf) in data set [15] of 1380 ng·h/mL. Moreover, the Tmax in data set [16] is 2.04 h; in the data set on Rattus norvegicus [17], 2.917 h.
`CC(=O)Oc1ccccc1C(=O)OCCOC(=O)c1cc(OC(C)=O)c2c(c1)C(=O)c1cccc(OC(C)=O)c1C2=O`: in the data set on Hydroxyapatite, the outcome was Active. For the same compound, the Drug metabolism result in data set [2] and in data set [3] was “Active” throughout. Moreover, the inhibition in vivo at 200 µmol/kg with Mus musculus [4] was found to be 19.9%.
Turning to `O=C(O)Cc1ccccc1Nc1c(Cl)cccc1Cl` [DICLOFENAC], in the data set with Mus musculus [4], the inhibition in vivo at 200 µmol/kg was determined as 41.9%.
As for `CC(C)Cc1ccc(C(C)C(=O)OCCOCCOCCOC(=O)c2cc(O)c3c(c2)C(=O)c2cccc(O)c2C3=O)cc1` (stereo not given), the result in the data set with Hydroxyapatite was Active. In the data set on Mus musculus [1], the UI came to 5.8. Also, the Drug metabolism entry in [2] and in data set [3] was “Active” throughout. Also, the inhibition in vivo at 200 µmol/kg in the data set on Mus musculus [4] is 33.9%.
For `CC(=O)Oc1cccc2c1C(=O)c1c(OC(C)=O)cc(C(=O)OCCOC(=O)C(C)c3ccc(CC(C)C)cc3)cc1C2=O` (stereo not given), the outcome in the data set with Hydroxyapatite was Active. For the same compound, the Drug metabolism entry in [2] and in [3] was “Active” each time. The inhibition in vivo at 200 µmol/kg in the data set on Mus musculus [4] is 35.2%.
`COc1ccc2cc(C(C)C(=O)OCCOC(=O)c3cc(OC(C)=O)c4c(c3)C(=O)c3cccc(OC(C)=O)c3C4=O)ccc2c1` (stereo not given): the result in the data set with Hydroxyapatite was Active. Further, the Drug metabolism result in [2] and in [3] was “Active” each time. Further, the inhibition in vivo at 200 µmol/kg in the data set with Mus musculus [4] worked out at 24.4%.
Consider `CC(=O)Oc1cccc2c1C(=O)c1c(OC(C)=O)cc(C(=O)OCCOCCOCCOC(=O)C(C)c3ccc(CC(C)C)cc3)cc1C2=O` (stereo not given), for which the result in the data set with Hydroxyapatite was Active. Also, the Drug metabolism result in [2] and in data set [3] was “Active” in each case. Also, the inhibition in vivo at 200 µmol/kg with Mus musculus [4] is 29.3%.
As for `O=C(OCCOCCO)c1cc(O)c2c(c1)C(=O)c1cccc(O)c1C2=O`, the result with Hydroxyapatite was Active. Moreover, the Drug metabolism result in data set [2] and in [3] was “Active” each time. In addition, in the data set on Mus musculus [4], the inhibition in vivo at 200 µmol/kg was 17.2%.
As to `COc1ccc2c(c1)c(CC(=O)OCCOC(=O)c1cc(OC(C)=O)c3c(c1)C(=O)c1cccc(OC(C)=O)c1C3=O)c(C)n2C(=O)c1ccc(Cl)cc1`, the result in the data set on Hydroxyapatite was Active. For the same compound, the Drug metabolism entry in data set [2] and in data set [3] was “Active” in each case. For the same compound, the inhibition in vivo at 200 µmol/kg in the data set with Mus musculus [4] is 23.4%.
For the compound `CC(C)Cc1ccc(C(C)C(=O)OCCOC(=O)c2cc(O)c3c(c2)C(=O)c2cccc(O)c2C3=O)cc1` (stereo not given), the result in the data set with Hydroxyapatite was Active. Also, the UI in the data set with Mus musculus [1] is 5.8. The Drug metabolism entry in [2] and in [3] was “Active” throughout. Besides, the inhibition in vivo at 200 µmol/kg with Mus musculus [4] came out at 41.2%.
